Consider two compounds from ChEMBL document CHEMBL4376878, “Potent Thiophene Antagonists of Human Complement C3a Receptor with Anti-Inflammatory Activity” (J Med Chem, 2020).

The nature of series [1]: Stability of the compound in rat plasma at 1 mM measured after 10 mins by LC-MS analysis. In kind it is ADME, cell-free. The following applies: 1000 µM.
A further series relates to Rattus norvegicus. Briefly: Antiinflammatory activity in Wistar rat model of BR103-induced paw edema assessed as reduction in hind paw swelling at 10 mg/kg, po administered via gavage pretreated for 2 hrs followed by BR103 challenge and measured after 30 mins by digital caliper method relative to control. In kind it is functional. Details: scale not given: the % may be the effect or the level left. In outline:
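Male Wistar rats were given antagonist at 10 mg/kg by oral gavage in olive oil 2 h before intraplantar BR103 (350 μg in 100 μL of 5% DMSO). Sham paws received vehicle; sham and control rats received olive oil only. Paw thickness and width were measured with digital calipers at 0, 0.5, 1 and 2 h after agonist; n = 3 per group.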

A short description of series [2]: AUC (0 to 8 hrs) in Wistar rat at 1 mg/kg, iv by LC-MS/MS analysis. In kind it is ADME, organism-based. Also on record: time < 8 hr, dose 1 mg/kg, route intravenous. The note with it: in vivo. In outline: (§1)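 Male Wistar rats with jugular vein catheter, fasted overnight; dosed p.o. by gavage in olive oil or i.v. via catheter in 50% DMSO. Blood drawn from conscious unrestrained rats 5 min before dosing, then 5, 15, 30 min and 1–8 h after. Volume replaced with heparinized saline. Rats fed after 4 h sample. n = 3 per route.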

The target in series [3] is T1, C3a anaphylatoxin chemotactic receptor (Homo sapiens) (UniProt Q16581).
T1 sequence (whole entry): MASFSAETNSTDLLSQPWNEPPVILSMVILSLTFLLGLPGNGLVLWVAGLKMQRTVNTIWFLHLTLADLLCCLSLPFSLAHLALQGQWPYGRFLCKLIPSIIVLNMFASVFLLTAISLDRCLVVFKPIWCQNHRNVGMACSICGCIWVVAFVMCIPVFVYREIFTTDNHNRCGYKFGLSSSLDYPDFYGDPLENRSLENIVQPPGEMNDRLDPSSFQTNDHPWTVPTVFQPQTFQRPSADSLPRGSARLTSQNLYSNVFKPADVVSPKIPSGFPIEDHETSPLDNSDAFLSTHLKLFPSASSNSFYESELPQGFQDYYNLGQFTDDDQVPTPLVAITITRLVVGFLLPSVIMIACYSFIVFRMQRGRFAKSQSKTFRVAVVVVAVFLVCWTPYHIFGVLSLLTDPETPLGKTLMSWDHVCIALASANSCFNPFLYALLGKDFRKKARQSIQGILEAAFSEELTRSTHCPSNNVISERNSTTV
Briefly: Potency index, ratio of SB290157 IC50 to test compound IC50 for antagonist activity at C3a receptor in human MDM cells. In kind it is cell-based.

Series [4] in a line: Clearance in Wistar rat at 1 mg/kg, iv by LC-MS/MS analysis. The series is classed as ADME, organism-based. The following applies: in vivo. In outline: as §1
Series [5] is described as follows: AUC (0 to 8 hrs) in Wistar rat at 10 mg/kg, po by LC-MS/MS analysis. The series is classed as ADME, organism-based. Details: dose 10 mg/kg, time < 8 hr, route oral. The note with it: in vivo. In outline:
as §1

Series [6] deals with T2, C5a anaphylatoxin chemotactic receptor 1 (Homo sapiens) (UniProt P21730).
T2 sequence (whole entry): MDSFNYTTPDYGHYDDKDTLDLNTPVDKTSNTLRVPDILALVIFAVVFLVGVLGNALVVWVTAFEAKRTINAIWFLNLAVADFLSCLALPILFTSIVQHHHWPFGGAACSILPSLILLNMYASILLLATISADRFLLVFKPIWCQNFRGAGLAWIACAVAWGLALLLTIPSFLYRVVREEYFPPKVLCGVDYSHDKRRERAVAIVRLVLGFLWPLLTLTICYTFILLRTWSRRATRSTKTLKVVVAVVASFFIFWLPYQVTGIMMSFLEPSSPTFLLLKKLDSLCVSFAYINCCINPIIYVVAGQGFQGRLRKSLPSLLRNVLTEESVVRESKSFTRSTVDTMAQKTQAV
In words: Antagonist activity at C5a receptor in human MDM cells assessed as inhibition of C5a-induced intracellular calcium release preincubated for 30 mins followed by C5a addition and measured at 1 sec interval for => 200 secs by Fluo-3 AM dye-based FLIPR assay. In kind it is functional, cell-based. The gist of the method:
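HMDMs from CD14+ monocytes after 7 days in M-CSF; 5 × 10⁴ cells/well seeded overnight. Cells loaded 1 h at 37 °C with 4 μM Fluo-3 AM, then washed into HBSS with 2.5 mM probenecid and 20 mM HEPES, pH 7.4. Antagonist preincubated 30 min at 37 °C before C5a. Fluorescence (ex 495/em 520 nm) read every 1 s for ≥200 s.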

The nature of series [7]: Volume of distribution in Wistar rat at 1 mg/kg, iv by LC-MS/MS analysis. The series is classed as ADME, organism-based. The note with it: in vivo. The gist of the method: as §1
Series [8] in a line: Cmax in Wistar rat at 10 mg/kg, po by LC-MS/MS analysis. In kind it is ADME, organism-based. Details: dose 10 mg/kg, route oral. The following applies: in vivo. In outline:
as §1

Series [9] is described as follows: Stability of the compound in rat plasma at 1 mM measured after 4 hrs by LC-MS analysis. In kind it is ADME, cell-free. The gist of the method: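 Compound added to rat plasma from 1 mM DMSO stock (stock concentration) and incubated at 37 °C. Samples taken at 0, 5, 15, 30, 60, 120 and 240 min, quenched in MeCN/H₂O 9:1, centrifuged and analyzed by LC-MS. Plasma activity checked with SLIGRL-NH₂.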

Series [10] in a line: Tmax in Wistar rat at 10 mg/kg, po by LC-MS/MS analysis. The series is classed as ADME, organism-based. The note with it: in vivo. The gist of the method: as §1
For series [11], the target named is T1, C3a anaphylatoxin chemotactic receptor (Homo sapiens). In words: (§2) Antagonist activity at C3a receptor in human MDM cells assessed as inhibition of C3a-induced intracellular calcium release preincubated for 30 mins followed by C3a addition and measured at 1 sec interval for => 200 secs by Fluo-3 AM dye-based FLIPR assay. The series is classed as functional, cell-based. The gist of the method:
(§3)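 Macrophages were derived from CD14⁺ monocytes (M-CSF, 7 days) and dye-loaded with 4 μM Fluo-3 AM for 1 h at 37 °C in HBSS/probenecid/HEPES, pH 7.4. Antagonist was preincubated for 30 min at 37 °C before addition of synthetic full-length human C3a (100 nM). FLIPR fluorescence was read at ex 495/em 520 nm. Percent response was plotted against log concentration; n ≥ 3.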
On the technique in general: Calcium assays in cells follow changes in intracellular calcium, usually with a dye or a luminescent sensor.

Series [12] deals with T3, C3a anaphylatoxin chemotactic receptor (Homo sapiens, UniProt Q16581).
T3 sequence (Q16581 whole entry): T1 sequence (whole entry)
The description is as §2. The series is classed as functional, cell-based. The following applies: read-out: IC50. In outline:
as §3

Series [13] in a line: Elimination half-life in Wistar rat at 1 mg/kg, iv by LC-MS/MS analysis. The series is classed as ADME, organism-based. The following applies: in vivo, read-out: beta t1/2. The gist of the method: as §1
Series [14] in a line: Stability of the compound in rat liver microsomes assessed as compound degradation at 1 uM preincubated for 5 mins followed by NADPH addition and measured after 1 hr by LC-MS/MS analysis. In kind it is ADME, Microsome. The note with it: read-out: Drug degradation. The gist of the method:
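Compound at 1 μM in 100 mM phosphate buffer pH 7.4 with 0.1% DMSO was mixed with rat liver microsomes and preincubated 5 min at 37 °C before NADPH was added. Samples taken at 0, 5, 15, 30 and 60 min, quenched in MeCN/H₂O 9:1 and analyzed by LC-MS/MS. Microsome activity checked with SLIGRL-NH₂; n = 3.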
(Liver microsomes are vesicles of endoplasmic reticulum, rich in cytochrome P450 enzymes.)

The target of series [15] is T1, C3a anaphylatoxin chemotactic receptor (Homo sapiens). In words: (§4) Antagonist at C3a receptor in human LAD2 cells assessed as inhibition of C3a-induced beta-hexosaminidase release preincubated for 30 mins followed by C3a addition. The series is classed as cell-based. In outline:
(§5)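 LAD2 mast cells grown with SCF, 1 × 10⁴ cells/well seeded overnight and presensitized overnight with IgE (100 ng/mL). Compounds preincubated 30 min at 37 °C in 0.1 M HEPES pH 7.4, then C3a added and β-hexosaminidase release measured. IC50 is concentration inhibiting 50% of release induced by 100 nM C3a; n ≥ 3.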

Series [16] has as its target T3, C3a anaphylatoxin chemotactic receptor. The description is as §4. The series is classed as cell-based. In outline: as §5
Series [17] has as its target T1, C3a anaphylatoxin chemotactic receptor (Homo sapiens). Briefly: Potency index, ratio of SB290157 IC50 to test compound IC50 for antagonist activity at C3a receptor in human LAD2 cells assessed as inhibition of C3a-induced beta-hexosaminidase release. In kind it is cell-based.
The target of series [18] is T3, C3a anaphylatoxin chemotactic receptor. Briefly: Agonist activity at C3a receptor in human MDM cells assessed as induction of intracellular calcium release measured at 1 sec interval for => 200 secs by Fluo-3 AM dye-based FLIPR assay. In kind it is cell-based. In outline: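 HMDMs were differentiated from CD14⁺ monocytes with M-CSF (100 ng/mL) for 7 days and seeded overnight at 5 × 10⁴ cells/well. Cells were loaded with 4 μM Fluo-3 AM for 1 h at 37 °C, then placed in HBSS with 2.5 mM probenecid and 20 mM HEPES, pH 7.4. Agonist was added on FLIPR and read at ex 495/em 520 nm. EC50 is relative to the maximum from 1 μM C3a; n ≥ 3.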

Structures are written as SMILES. The source made the active and inactive calls. The rule behind the calls is not given here. Residues, ends and D or L forms follow the SMILES beside them.

As for `CC(C)C[C@H](NC(=O)OC(C)(C)C)C(=O)N[C@@H](C)C(=O)N[C@@H](CCCNC(=N)N)C(=O)O` (HELM PEPTIDE1{[CC(C)(C)OC(=O)[*:2]].L.A.R}$$$$V2.0), in series [1], the Stability entry is listed as “Unstable”.

Consider `Cc1cc(C(c2ccccc2)c2ccccc2)sc1C(=O)N[C@@H](CCCNC(=N)N)C(=O)O`, for which the Activity with Rattus norvegicus came to 49%. Also, the values for the exposure AUC(0-t) at 8 h in [2] and in [5] were 779 ng·h/mL and 90 ng·h/mL, respectively. The Ratio IC50 in series [3] and in series [17] was 100 in each case. In series [4], this compound returned a clearance of 18 mL/min/kg. In addition, the inhibition result in series [6] was “inactive”. Moreover, the volume of distribution (Vd) in series [7] was determined as 0.7 L. This compound returned a peak concentration (Cmax) in series [8] of 23 ng/mL. The Stability entry in [9] was “Stable”. For the same compound, the Tmax in series [10] is 4 h. Moreover, the inhibition entry in series [11] and in series [15] was “Dose-dependent effect” throughout. Also, the IC50 in [12] was 7 nM; in series [16], 2 nM. Also, in series [13], the half-life came to 0.75 h. Also, the metabolised at 1 h, 1 µM in [14] turned out to be 40%. The EC50 in series [18] (read-out: EC50) and in [18] (read-out: pEC50 (converted)) was above 100000 nM throughout.

The AUC(0-t) is the area under the concentration-time curve up to a stated or last time point. Broadly, the clearance is the volume of plasma or blood freed of the substance per unit of time. What is called Vd is the apparent volume that relates the amount in the body to the concentration in plasma or blood. As usually defined, the Cmax is the maximum level reached in the sampled fluid or tissue. By Tmax is commonly meant the time from dosing to the highest level. A word on the IC50: it is the point on the concentration scale where inhibition reaches its midpoint.
